Assay results reported in ChEMBL document CHEMBL2069283, “C-N bond formation under Cu-catalysis: synthesis and in vitro evaluation of N-aryl substituted thieno[2,3-d]pyrimidin-4(3H)-ones against chorismate mutase” (Bioorg Med Chem, 2012).

molecular target: T1, Intracellular chorismate mutase (Mycobacterium tuberculosis) (UniProt P9WIC1); assay: Inhibition of Mycobacterium tuberculosis chorismate mutase at 50 uM using chorismate substrate by spectrophotometry
T1 sequence (whole entry): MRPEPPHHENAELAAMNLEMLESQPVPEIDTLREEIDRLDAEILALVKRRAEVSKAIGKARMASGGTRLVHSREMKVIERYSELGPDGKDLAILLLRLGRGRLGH
In short: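 His-tagged MtCM expressed in E. coli BL21(DE3) and purified by Ni-NTA. Started with 180 pmol enzyme, 5 min at 37 °C, stopped with 1 N HCl. Prephenate formation read at A274 against no-enzyme blanks. % inhibition = 100 − residual activity.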

Point of comparison: O=c1c2c3c(sc2ncn1-c1ccccc1)CCCCC3, inhibition 13%. Against it:
- CC(C)(C)OC(=O)N1CCc2c(sc3ncn(-c4ccccc4)c(=O)c23)C1 — higher, 37.2%
- O=c1c2c3c(sc2ncn1-c1ccc(F)cc1)CCCCC3 — higher, 14.6%
- Cc1csc2ncn(-c3ccc(F)cc3)c(=O)c12 — higher, 17.7%
- O=c1c2c3c(sc2ncn1-c1ccccc1)CCCC3 — higher, 35.6%
- O=c1c2c3c(sc2ncn1-c1ccccc1)CNCC3 — higher, 36.2%
- CC(C)(C)OC(=O)N1CCc2c(sc3ncn(-c4cccc(C=O)c4)c(=O)c23)C1 — higher, 49.9%
- COc1cccc(-n2cnc3sc4c(c3c2=O)CCCC4)c1 — higher, 47%
- O=c1c2c3c(sc2ncn1-c1ccc2ccccc2c1)CCCC3 — higher, 33%
- O=c1c2c3c(sc2ncn1-c1ccc(F)cc1)CCCC3 — lower, 12.8%
- O=C(c1ccccc1I)N1CCc2c(sc3ncn(-c4ccccc4)c(=O)c23)C1 — lower, 12.6%
- O=Cc1cccc(-n2cnc3sc4c(c3c2=O)CCCC4)c1 — higher, 45.3%
- O=c1c2c3c(sc2ncn1-c1cccc(Cl)c1)CCCC3 — higher, 42.5%

molecular target: T2, Intracellular chorismate mutase (Mycobacterium tuberculosis, UniProt P9WIC1); assay: Inhibition of Mycobacterium tuberculosis chorismate mutase using chorismate substrate in dose response study by spectrophotometry
T2 sequence (P9WIC1 whole entry): T1 sequence (whole entry)

Point of comparison: COc1cccc(-n2cnc3sc4c(c3c2=O)CCCC4)c1, IC50 19.8 µM. Against it:
- CC(C)(C)OC(=O)N1CCc2c(sc3ncn(-c4cccc(C=O)c4)c(=O)c23)C1 — within 1.5-fold, 23.9 µM
- COc1cc(CCNc2c([N+](=O)[O-])cc(C(=O)O)cc2S(N)(=O)=O)cc(OC)c1 — lower, < 10 µM
